Screening data as filed in PubChem BioAssay.
The sample as a whole holds a higher share of hits than the screen did.
CHOP inh = inhibitors of CHOP induction in ER stress response | CHO-K1 CHOP-promoter luciferase, tunicamycin-induced, 15-18 h | inhibition, % at 10 µM | 220,000 compounds, 3.8% hits | AID 2732;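 active = compounds that reduced the stress-induced luciferase reporter signal by more than about 70% of percent inhibition, limit read from the data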
Beta2AR agonist = activates human beta-2 adrenergic receptor causing internalization; P07550; Am2.2-beta2AR cells, FAP receptor internalization, flow cytometry; response, % (no concentration beside the values); 340,000 compounds, 0.43% hits;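 active = response above a set limit, near 3 SD of response in nonfluorescent compounds, cut at about 42% in these data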
VLA-4 inh = inhibition in a human VLA-4 binding assay; VLA-4 expressing cells, ligand binding flow cytometry; inhibition, % (about 7 µM as worked out from the volumes in the protocol); 330,000 compounds, 0.2% hits; in the data active = inhibition above about 50%
Target sequence (P13612 whole entry, looked up): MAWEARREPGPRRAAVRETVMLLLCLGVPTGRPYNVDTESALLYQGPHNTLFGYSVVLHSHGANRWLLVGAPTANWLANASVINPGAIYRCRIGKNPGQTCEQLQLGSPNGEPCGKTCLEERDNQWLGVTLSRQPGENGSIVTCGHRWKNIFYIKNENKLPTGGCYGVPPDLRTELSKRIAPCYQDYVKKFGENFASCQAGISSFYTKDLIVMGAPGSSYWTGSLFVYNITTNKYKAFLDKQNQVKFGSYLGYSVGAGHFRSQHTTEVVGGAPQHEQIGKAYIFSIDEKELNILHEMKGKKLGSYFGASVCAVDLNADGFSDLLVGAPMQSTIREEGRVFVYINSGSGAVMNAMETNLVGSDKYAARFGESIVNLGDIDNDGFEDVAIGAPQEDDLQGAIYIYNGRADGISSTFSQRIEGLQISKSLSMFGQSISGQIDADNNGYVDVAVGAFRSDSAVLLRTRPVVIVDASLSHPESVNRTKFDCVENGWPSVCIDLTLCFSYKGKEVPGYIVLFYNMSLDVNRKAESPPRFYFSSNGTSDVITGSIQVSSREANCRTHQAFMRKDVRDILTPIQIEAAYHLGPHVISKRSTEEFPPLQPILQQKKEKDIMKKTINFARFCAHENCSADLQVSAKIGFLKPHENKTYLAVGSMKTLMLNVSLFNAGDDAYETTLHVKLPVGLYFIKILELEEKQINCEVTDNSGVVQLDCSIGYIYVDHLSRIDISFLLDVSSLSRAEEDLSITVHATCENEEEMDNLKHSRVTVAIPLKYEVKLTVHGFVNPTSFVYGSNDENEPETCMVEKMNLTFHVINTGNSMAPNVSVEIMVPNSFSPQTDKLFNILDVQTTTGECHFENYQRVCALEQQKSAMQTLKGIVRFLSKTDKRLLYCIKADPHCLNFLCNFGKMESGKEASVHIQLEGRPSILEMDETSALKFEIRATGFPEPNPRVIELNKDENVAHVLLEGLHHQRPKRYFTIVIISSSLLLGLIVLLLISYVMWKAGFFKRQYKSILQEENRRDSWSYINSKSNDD
UPR XBP1 act = activators of adaptive arm of unfolded protein response (XBP1). activation, % at 20 µM. 330,000 compounds, 0.33% hits. AID 463104. CHO-XBP1 luciferase reporter, IRE1-XBP1 UPR activation, luminescence; percent of tunicamycin response, DMSO as zero;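 active = versus positive control, 20 µM dose yields 30% or more activation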
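Material: IRE1-XBP1 luciferase reporter CHO line / Quantity: one thousand reporter cells per well / Buffer or medium: F12 with 10% serum / Compound: 20 µM single concentration, DMSO 1% / Times: 6 h treatment, 37 °C / Detection: Steady-Glo luciferase glow luminescence, 10 min after reagent addition / Benchmarks: tunicamycin high, DMSO low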
UPR CHOP act = activators of apoptotic arm of unfolded protein response (CHOP) | activation, % at 10 µM | CHO-CHOP luciferase reporter, UPR activation, luminescence; percent of tunicamycin response over DMSO baseline | 330,000 compounds, 0.34% hits | AID 449763;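 active = at 10 µM dose, activation of 40% or more, normalized to positive control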
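Assay system: CHO-CHOP cells, stable luciferase reporter of PERK-eIF2a-CHOP signalling / Buffer or medium: F12 plus 10% serum / Compound dosing: one dose, 10 µM in 0.5% DMSO / Times: 6 h compound treatment, 37 °C / Technique: luciferase luminescence / Read-out: % reporter activation, DMSO baseline versus tunicamycin full activation / Benchmarks: tunicamycin and DMSO controls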
Each line names hits and unclear results; the compound was inactive in the other large screens; ! = repeats disagree.

c1ccc2c(c1)-c1cccc3c1c-2cc1ccccc13	none (no result: CHOP inh, Beta2AR agonist)
CC1CCCN(S(=O)(=O)c2ccc(C(=O)Nc3nnc(-c4ccco4)o3)cc2)C1 (stereo unspecified)	none (no result: CHOP inh)
CC1CCN(c2ncnc3c2cnn3Cc2ccc(Cl)cc2)CC1	CHOP inh 73
O=C(Nc1ccccn1)c1sc2cccc(F)c2c1Cl	CHOP inh 78
Cc1ccc(C(=O)c2cc([N+](=O)[O-])ccc2N2CCCCC2)cc1	none
COc1ccc([N+](=O)[O-])cc1NC(=O)C(C)N(C)Cc1ccc(Br)cc1 (stereo unspecified)	CHOP inh 70
COC(CNC(=O)c1ccc2c(c1)ncn2-c1ccc(C)cc1C)OC	none (no result: CHOP inh)
Cc1cccc(NC(=O)c2cc(NC(=O)C3CCCCC3C(=O)O)ccc2N2CCCCC2)c1 (stereo unspecified)	CHOP inh 77
CCCNC(=O)C(Cc1ccccc1)NC(=O)c1ccc(C(F)(F)F)cc1 (stereo unspecified)	none (no result: CHOP inh)
CCCCCCOC(=O)Sc1nc2ccccc2o1	CHOP inh 95
COc1ccc(S(=O)(=O)N2CCCCC2)cc1NC(=O)CSc1ncccn1	none (no result: CHOP inh)
CCC(C(=O)OCC(=O)N(CCOC)c1c(N)n(Cc2ccccc2)c(=O)[nH]c1=O)c1ccccc1 (stereo unspecified)	none (no result: CHOP inh)
CSc1n[nH]c2nc3c(c(=O)n12)C1(CCCC1)Cc1ccccc1-3	none
COC(=O)C1=C(N)Oc2cc(C)n(CC3CCCO3)c(=O)c2C1c1ccc(Cl)c(Cl)c1 (stereo unspecified)	CHOP inh 85.2
Cc1ccc2[nH]c(=O)c(CNS(=O)(=O)c3ccccc3)c(-c3ccccc3)c2c1	CHOP inh 87
CCC(=O)OCc1c(C(F)(F)F)nn(C)c1Sc1ccc(Cl)cc1	CHOP inh 79
Cc1ccc(CNc2nc3ccccc3s2)s1	CHOP inh 74.1
Cc1cc(C)c(S(=O)(=O)N2CCCC(C(=O)NCc3cccnc3)C2)c(C)c1 (stereo unspecified)	none (no result: CHOP inh)
Cc1cccc(C)c1OCC(O)CN1CCC(CN2C(=O)c3cccc4cccc(c34)C2=O)CC1 (stereo unspecified)	CHOP inh 79
COc1ccccc1Cc1nc(-c2cccnc2)no1	none
Cc1ccc(S(=O)(=O)N(C)C)cc1NC(=O)COC(=O)CN1C(=O)c2ccccc2C1=O	none (no result: CHOP inh)
CCOc1cc(C)nc(N2CCCC(C(=O)NCc3ccccc3F)C2)n1 (stereo unspecified)	CHOP inh 71
CCOC(=O)c1cc2c(=O)n3ccccc3nc2n(Cc2ccco2)c1=NC(=O)c1ccccc1OC	CHOP inh 71.7
COC(=O)c1ccc(NC(=O)CN2CCN(S(=O)(=O)c3ccc(Br)cc3)CC2)cc1	none (no result: CHOP inh)
CCCCCCCCNC(=O)/C(C#N)=C/c1ccc2c(c1)OCCO2	none
Cc1c(Cl)c([N+](=O)[O-])nn1Cc1ccc(C(=O)N/N=C\c2ccccn2)o1	CHOP inh 73 (no result: UPR XBP1 act, UPR CHOP act)
COc1ccc(NC(=S)Nc2cc(C)[nH]n2)cc1Cl	none
CC(C)(C)C(=O)Nc1ccc(C(=O)CN2C(=O)NC3(CCOc4ccccc43)C2=O)cc1 (stereo unspecified)	none (no result: CHOP inh)
CCOC(=O)c1cnc2c(OC)cccc2c1N1CCN(c2ccccc2OC)CC1	none
COc1ccc(-c2nc(CCl)cs2)cc1OC	none
O=C(COC(=O)c1ccc(O)cc1O)NC(=O)NCc1ccccc1	none (no result: CHOP inh)
O=C(COc1ccc(S(=O)(=O)NC2CCCCC2)cc1Cl)NCc1ccc2c(c1)OCO2	none
C=CCc1c(C)nc2c(OC)cccc2c1Cl	none
O=C(COC(=O)c1ccc(Cl)nc1)Nc1ccc2c(c1)OCCO2	none (no result: CHOP inh)
Cc1cccc(/C=C2/SC(=O)N(Cc3ccccc3)C2=O)n1	CHOP inh 92.9
C=CCn1c(SCC(=O)Nc2ccc(O)cc2)nc2sc(CC)cc2c1=O	none (no result: CHOP inh)
Cc1cc(C)n(-c2nnc(C)n2/N=C/c2cc(Br)ccc2OCc2ccccc2)n1	CHOP inh 91.8
O=C(NC12CC3CC(CC(C3)C1)C2)C1CC(=O)N(c2ccc(Br)cc2)C1 (stereo unspecified)	CHOP inh 70
Cc1cc(C)nc(NC(=O)CSc2nc3ccccc3s2)n1	none
Cc1ccc(S(=O)(=O)NC(c2ccccc2)C(C)C(=O)n2nc(C)cc2C)cc1 (stereo unspecified)	CHOP inh 73.1
COc1ccc(-c2csc(N(Cc3ccccc3)C(=O)COc3ccc(Cl)cc3)n2)cc1	CHOP inh 91
COC(=O)C1=C(C)N(C)C(=O)NC1c1cccc2ccccc12 (stereo unspecified)	none (no result: CHOP inh)
Cc1cc(C)nc(SSc2nc(C)cc(C)n2)n1	none (no result: CHOP inh)
Cc1ccc(S(=O)(=O)Oc2ccc3c(c2)O/C(=C\c2cccnc2)C3=O)cc1	CHOP inh 78
CC1CC(C)CN(C(=O)CN2C(=O)NC(c3ccccc3)(c3ccccc3)C2=O)C1 (stereo unspecified)	none (no result: CHOP inh)
COc1ccc(OC)c(S(=O)(=O)N(C)CC(=O)N2CCOCC2)c1	none (no result: CHOP inh)
CCOc1cccc(-c2nn(-c3ccccc3)cc2/C=C(/C#N)C(=O)NCCCn2ccnc2)c1	CHOP inh 95
CCN(CC)S(=O)(=O)c1cccc(NC(=O)COC(=O)c2cc(C)oc2C)c1	CHOP inh 72
CC(=O)Nc1ccc(Nc2cc(C)nc3c(-c4ccc(Cl)cc4)cnn23)cc1	CHOP inh 75
CCOc1cc(/C=C2\CCC/C(=C\c3cc(Cl)c(O)c(OCC)c3)C2=O)cc(Cl)c1O	CHOP inh 93
Cc1cccc(NC(=O)CCc2ccccc2)c1C	none (no result: CHOP inh)
CN(C(=O)c1ccccc1)c1nc2ccccc2s1	CHOP inh 72
CCCCNS(=O)(=O)c1ccc2nc(-c3cccnc3)cc(C(=O)NC3CC3)c2c1	none
CSc1ccccc1NC(=O)COc1ccc(Cl)cc1	CHOP inh 77
O=C(COc1ccc(Br)cc1Cl)NC1CCCCC1	CHOP inh 71
COc1ccc2c(c1)O[C@@H](c1ccc3c(c1)OCO3)[C@H](OC(=O)Nc1cc(OC)c(OC)c(OC)c1)C2=O	none (no result: Beta2AR agonist, VLA-4 inh, UPR XBP1 act, UPR CHOP act)
O=C(CN1CCOCC1)Nc1ccc2c(c1)CCC2	none
O=C(CN(Cc1ccco1)C(=O)c1ccc(Cl)cc1)Nc1ccc(Cl)c(Cl)c1	CHOP inh 93
Cc1ccc(C(=O)CC(=O)c2cccc(F)c2)c(O)c1	CHOP inh 88.5
CC1CCCN(C(=O)Cc2cn(Cc3cccc(Cl)c3)c3ccccc23)C1 (stereo unspecified)	CHOP inh 76
O=C(CN(C(=O)Cn1nnc(-c2ccc(F)cc2)n1)c1cccc(F)c1)NC1CCCC1	none (no result: CHOP inh)
COc1ccc(-n2c(=S)[nH]c3cc(C(=O)NCCCN4CCCC4=O)ccc3c2=O)cc1OC	none
C=CCSc1nc2ccccc2n1C(=O)/C=C/c1ccc(OC)c(OC)c1	CHOP inh 109 (no result: UPR XBP1 act, UPR CHOP act)
CCN(c1ccccc1)S(=O)(=O)c1cc(C(=O)Nc2cccc(Cl)c2)ccc1F	none
O=C(Cn1cnc2sc3c(c2c1=O)CCCC3)NCC(=O)Nc1ccc(F)cc1F	none (no result: CHOP inh)
CCN1CCC2(CC1)Oc1c(OC)cccc1C1CC(c3cccnc3)=NN12 (stereo unspecified)	none
O=c1cc(O)sc2ccccc12	none
CC1=C(C(=O)OC(C)C)C(c2ccccc2Cl)CC(=O)N1 (stereo unspecified)	CHOP inh 76
COc1ccc(S(=O)(=O)N2CCOCC2)cc1NC(=O)COc1ccccc1OC	none (no result: CHOP inh)
CCN(C(=O)c1ccc2c(Cl)c3c(nc2c1)CCC3)c1cccc(C)c1	none (no result: Beta2AR agonist, VLA-4 inh, UPR XBP1 act, UPR CHOP act)
